This is an account of results in publication PMC12370974 (Nature Communications, 2025).

Assay [1] addresses T1, FL PRT1^WT (Arabidopsis thaliana, UniProt Q8LBL5).
T1 sequence (Q8LBL5 1-410): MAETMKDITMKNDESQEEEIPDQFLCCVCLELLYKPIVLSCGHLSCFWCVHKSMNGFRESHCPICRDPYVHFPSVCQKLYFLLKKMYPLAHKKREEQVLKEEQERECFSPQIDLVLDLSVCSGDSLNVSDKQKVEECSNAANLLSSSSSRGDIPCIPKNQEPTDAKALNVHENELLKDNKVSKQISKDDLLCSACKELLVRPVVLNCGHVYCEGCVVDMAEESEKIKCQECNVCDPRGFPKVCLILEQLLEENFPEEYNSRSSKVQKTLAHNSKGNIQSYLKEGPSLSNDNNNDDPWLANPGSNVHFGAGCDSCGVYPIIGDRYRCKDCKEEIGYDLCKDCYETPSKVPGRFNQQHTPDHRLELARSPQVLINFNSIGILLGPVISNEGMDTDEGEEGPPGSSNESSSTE
In words: ITC binding of N-degron peptides to full-length PRT1 wild-type. The gist of the method: (§1)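 Full-length PRT1 (wild type or point mutant) was expressed in E. coli BL21(DE3) with ZnSO4 and purified by Ni-NTA, TEV cleavage of the His6 tag and size exclusion into ITC buffer (50 mM Tris-HCl pH 7.5, 150 mM NaCl, 1 mM TCEP). Protein was at 45~55 μM and synthetic N-degron peptide at ~550 μM in the same buffer, with 19 injections at 25 °C. Data were fitted to a one-site model, with at least three runs.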

The target in assay [2] is T2, FL PRT1^Y317A (Arabidopsis thaliana, UniProt Q8LBL5, Y317A).
T2 sequence (Q8LBL5 1-410 Y317A): T1 sequence (Q8LBL5 1-410) with Y317A
In words: ITC binding of N-degron peptides to full-length PRT1 Y317A mutant. As to conditions: 25 °C, ITC buffer pH 7.5, one-site model. The gist of the method:
as §1

For assay [3], the target named is T3, FL PRT1^I333A (Arabidopsis thaliana, UniProt Q8LBL5, I333A).
T3 sequence (Q8LBL5 1-410 I333A): T1 sequence (Q8LBL5 1-410) with I333A
In words: ITC binding of N-degron peptides to full-length PRT1 I333A mutant. As to conditions: 25 °C, ITC buffer pH 7.5, one-site model. The gist of the method: as §1

The target in assay [4] is T4, ZZ domain-deleted RING domains (RING1 + RING2) of PRT1 (Arabidopsis thaliana, UniProt Q8LBL5).
T4 sequence (Q8LBL5 1-273): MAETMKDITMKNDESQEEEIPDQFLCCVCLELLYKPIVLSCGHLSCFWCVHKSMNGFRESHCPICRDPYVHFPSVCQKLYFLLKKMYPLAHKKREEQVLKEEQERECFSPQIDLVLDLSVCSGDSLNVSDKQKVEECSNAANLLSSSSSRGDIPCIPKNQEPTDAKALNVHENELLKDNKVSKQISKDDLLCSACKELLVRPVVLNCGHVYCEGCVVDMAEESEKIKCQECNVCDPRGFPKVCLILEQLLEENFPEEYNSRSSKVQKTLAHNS
In words: ITC binding of N-degron peptide to ZZ domain-deleted PRT1. As to conditions: 25 °C, ITC buffer pH 7.5, RIP-RING (1-273). The gist of the method: (§2)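 The PRT1 truncation was expressed in E. coli as a bRIP-tag fusion and purified by Ni-NTA, Blue affinity chromatography and size exclusion into ITC buffer (50 mM Tris-HCl pH 7.5, 150 mM NaCl, 1 mM TCEP). Protein was at 45~55 μM and synthetic N-degron peptide at ~550 μM in the same buffer, with 19 injections at 25 °C. Data were fitted to a one-site model, with at least three runs.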

The target in assay [5] is T5, PRT1^ZZ (Arabidopsis thaliana, UniProt Q8LBL5).
T5 sequence (Q8LBL5 308-365): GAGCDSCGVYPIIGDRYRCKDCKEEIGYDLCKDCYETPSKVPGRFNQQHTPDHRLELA
In words: ITC binding of N-degron peptide to the ZZ domain of PRT1. In short, it runs like this:
as §2

For assay [6], the target named is T6, FL PRT1^Y317A/I333A (Arabidopsis thaliana, UniProt Q8LBL5, I333A/Y317A).
T6 sequence (Q8LBL5 1-410 Y317A/I333A): T1 sequence (Q8LBL5 1-410) with Y317A, I333A
In words: ITC binding of N-degron peptide to full-length PRT1 Y317A/I333A double mutant. As to conditions: 25 °C, ITC buffer pH 7.5, FL PRT1 Y317A/I333A double mutation. The gist of the method:
as §1

The target in assay [7] is RING2 domain of PRT1, wild type (Arabidopsis thaliana). In words: SEC-MALS. In general terms: In gel filtration, larger molecules generally elute earlier.
Assay [8] addresses FL PRT1 Y317A mutant (Arabidopsis thaliana) (UniProt Q8LBL5). In words: ITC. (In general: Isothermal titration calorimetry measures the heat released or taken up as one component is titrated into another.)
For assay [9], the target named is FL PRT1 I333A mutant (Arabidopsis thaliana) (UniProt Q8LBL5). In words: ITC.
The target of assay [10] is full-length (FL) PRT1 wild-type (WT), PROTEOLYSIS1 of Arabidopsis thaliana (Arabidopsis thaliana) (UniProt Q8LBL5). In words: ITC.

Where a chain is given by its changes, count along the chain named. Peptide text beside a SMILES is read from it.

Compound `C[C@H](NC(=O)[C@H](C)NC(=O)[C@@H](N)Cc1ccccc1)C(=O)O` [FAA] (H-Phe-Ala-Ala-OH) had a Kd in [1] of 5.45 ± 0.212 µM.

With `C[C@H](NC(=O)[C@H](C)NC(=O)[C@@H](N)Cc1c[nH]c2ccccc12)C(=O)O` [WAA] (H-Trp-Ala-Ala-OH), in [1], the Kd amounted to 2.85 ± 0.164 µM.

For `C[C@H](NC(=O)[C@H](CCCCN)NC(=O)[C@@H](N)Cc1ccc(O)cc1)C(=O)O` [YKA] (H-Tyr-Lys-Ala-OH), the “dissociation constant (KD), binding affinity” value in [2] and in [3] was “not bound” each time.

In the case of `NCCCC[C@H](NC(=O)[C@@H](N)Cc1ccc(O)cc1)C(=O)N[C@@H](Cc1ccccc1)C(=O)O` [YKF, Tyr-Lys-Phe] (H-Tyr-Lys-Phe-OH), the “binding affinity (KD)” value in assay [4] is “no binding affinity was detected”. The compound further displayed a Kd in assay [5] of 10.1 µM. The “dissociation constant (KD), binding affinity” value in [6] is on record as “considerably low affinity”.

On to “RING2 domain of PRT1, wild type (domain or fragment)”, for which the stoichiometry N in [7] came to 2.

Take Tyr N-degron peptide (Tyr-Lys-Phe): the Kd in assay [8] was 41.3 µM; in assay [9], 13.7 µM.

In assay [10], YAA peptide came in with a Kd of 23.3 µM.

The Kd is the constant that tells how readily two partners part at equilibrium. As a reminder, the stoichiometry N is a count of units in the complex or per binding partner.
